Hits are enriched below; roughly 5.3% of the tested compounds scored in any of these assays.
Beta apoptosis = beta cell apoptosis inhibition | INS-1E cytokine-induced death, ATP luminescence, 48 h; percent of positive-control rescue, neutral wells zero | protection from apoptosis, % (concentration not given with the values) | 0.8% of 300,000 active;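 active means Every replicate reaches about 75%, or at least half do and their mean reaches it too, limit read from the data; inconclusive means At least half of replicates reach the limit but their mean does not; inactive means Under half of replicates reach the limit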;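 further: 0% = cytokine-treated negative control wells and 100% = positive control rescue; higher means more ATP so stronger rescue from cytokine killing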
Mdm2-MdmX inh = human Mdm2/MdmX binding inhibition; 3% of 330,000 active; AID 485346; SaOS-2 split-luciferase Mdm2/MdmX complementation, luminescence; O15151+Q00987; inhibition, % at 8 µM;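 active means inhibition of at least 50% at 8 µM in the primary screen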
Target sequence (O15151 whole entry, looked up): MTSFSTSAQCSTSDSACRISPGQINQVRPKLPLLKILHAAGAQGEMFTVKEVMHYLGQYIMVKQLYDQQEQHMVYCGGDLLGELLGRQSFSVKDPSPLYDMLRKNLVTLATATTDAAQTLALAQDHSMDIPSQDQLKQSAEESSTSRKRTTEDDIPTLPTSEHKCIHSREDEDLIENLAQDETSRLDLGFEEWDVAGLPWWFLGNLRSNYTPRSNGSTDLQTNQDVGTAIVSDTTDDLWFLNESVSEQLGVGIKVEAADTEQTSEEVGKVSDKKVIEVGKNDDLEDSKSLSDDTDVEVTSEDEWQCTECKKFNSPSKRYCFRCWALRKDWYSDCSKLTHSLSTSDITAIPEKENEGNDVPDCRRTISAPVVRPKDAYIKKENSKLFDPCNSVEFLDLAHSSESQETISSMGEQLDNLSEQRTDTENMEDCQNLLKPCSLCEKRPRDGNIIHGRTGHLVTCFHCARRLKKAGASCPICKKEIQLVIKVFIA
Target sequence (Q00987 whole entry, looked up): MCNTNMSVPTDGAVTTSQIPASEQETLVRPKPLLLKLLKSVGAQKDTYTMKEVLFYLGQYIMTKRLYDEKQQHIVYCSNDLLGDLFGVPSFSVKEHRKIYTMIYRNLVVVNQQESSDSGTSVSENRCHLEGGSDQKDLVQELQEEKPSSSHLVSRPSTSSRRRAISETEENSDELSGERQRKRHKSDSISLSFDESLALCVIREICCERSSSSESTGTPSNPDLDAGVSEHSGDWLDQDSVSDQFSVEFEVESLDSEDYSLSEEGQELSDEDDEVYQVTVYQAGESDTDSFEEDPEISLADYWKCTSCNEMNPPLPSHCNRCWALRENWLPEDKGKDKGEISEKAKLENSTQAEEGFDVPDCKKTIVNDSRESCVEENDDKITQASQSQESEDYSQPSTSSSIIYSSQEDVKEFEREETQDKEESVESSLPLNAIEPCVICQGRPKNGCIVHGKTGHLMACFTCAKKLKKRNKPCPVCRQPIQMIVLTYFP
Calb FLC = C. albicans growth modulation with fluconazole; C. albicans CaCi-2 (fluconazole-resistant clinical isolate) + fluconazole, Alamar Blue growth, 48 h; growth inhibition, % (no concentration beside the values); 0.57% of 300,000 active; AID 1979;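 active means growth inhibition above about 58% in most replicates, limit read from the data, passing the limit was not always enough; inconclusive means exactly half the replicates above a set limit; inactive means most replicates below a set limit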;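 further: all wells also contain fluconazole at 8 µg/ml as a sub-toxic cotreatment; 0% = median of DMSO wells and 100% = median of geldanamycin control wells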
T cruzi repl = blocks replication of Trypanosoma cruzi | T. cruzi beta-gal in NIH3T3, luminescence, 90 h | 1.4% of 300,000 active | inhibition, % (concentration not given with the values);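 active means mean inhibition across valid replicates above about 55%, limit read from the data; inconclusive means mean below that limit but half or more replicates reach it; inactive means mean below it, under half of replicates reach it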;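 further: signal also drops with host cell toxicity which is not excluded here; 0% = plate median of DMSO wells and 100% = zero luminescence signal; higher percent means less beta-gal luminescence so fewer parasites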
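assay system = mouse NIH/3T3 fibroblasts infected with β-gal-expressing T. cruzi Tulahuen C4 | input = 5,000 NIH/3T3 host cells per well | buffer or medium = DMEM plus 2% FBS | timing = 3 h host attachment, then at least 90 h co-culture | measured by = GalScreen luminescence, 60 min | evaluation = luminescence reflecting intracellular parasite burden, expressed as percent inhibition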
CSC inhib = blocks cancer stem cells; cancer stem cell-like cells viability, luminescence; inhibition, % at 7.5 µM; 1.1% of 300,000 active; in the data active means inhibition above about 75%; inconclusive means no clear call, values can overlap the other calls; tested in HMLE shEcad cells
NLRP3 yeast inh = blocks the NALP3 inflammasome reconstituted in yeast. Yeast reconstituted NLRP3/ASC/caspase-1, beta-gal luminescence, 24 h. 0.39% of 330,000 active. inhibition, % at 10 µM. AID 2825;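 active means inhibition of 50% or more; inactive means inhibition below 50%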;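 further: plate controls were induced DMSO wells for no effect and uninduced yeast grown without galactose for full effect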
Mdm2 MdmX conf = confirmation of human Mdm2/MdmX interaction inhibitors | shares compounds with Mdm2-MdmX inh | Mdm2-MdmX binding, luminescent assay | inhibition, % at 8 µM | 55% of 10,000 active | AID 489028; in the data active means inhibition above about 40%
FLuc counter = counter-screen for Mdm2/MdmX inhibitors: full-length luciferase; shares compounds with Mdm2-MdmX inh; SaOS-2 full-length luciferase counterscreen, luminescence; inhibition, % at 8 µM; 77% of 6,200 active;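 active means mean inhibition at 8 µM reaching about 37%, which flags the compound as non-specific, limit read from the data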;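 further: p53-null SaOS-2 cells with luciferase driven by a doxycycline-inducible promoter; compound on cells about two nights before reading with doxycycline added after day one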
Numbers without * were called inactive; ? = inconclusive; . = not tested or not shown; + = active, no number.

SMILES | Beta apoptosis | Mdm2-MdmX inh | Calb FLC | T cruzi repl | CSC inhib | NLRP3 yeast inh | Mdm2 MdmX conf | FLuc counter
CC(C)(C)OC(=O)NCc1ccc(NC(=O)c2nc[nH]c2C(=O)NCCCCNC(=O)c2[nH]cnc2C(=O)Nc2ccc(CNC(=O)OC(C)(C)C)cc2)cc1 | 71 | 96* | . | . | 120* | 3 | 7 | .
O=C(Cn1c(=O)c2cccn2c2ccc(F)cc21)N1CCN(c2ccc(F)cc2)CC1 | 3 | -17 | -2 | -34 | 0 | 5 | . | .
O=C(Nc1ccc(Cl)cc1)Nc1ccc(N2CCCC2)c(S(=O)(=O)Nc2ccccc2Cl)c1 | 87* | 96* | -2 | 47 | 2 | 1 | 90* | 24
CSc1nc(N)nc(SCCS(=O)(=O)c2ccc(Cl)cc2)c1C#N | 10 | 57* | 7 | -10 | 26 | 15 | 23 | .
COc1cc(SC)ccc1C(=O)Nc1ncc(C)s1 | -1 | 71* | 58 | 13 | -5 | 45 | 56* | 71*
CCCCN1CN(Cc2ccccc2)CNC1=S | -13 | 12 | -11 | -48 | . | 9 | . | .
N=c1n(CCCOc2ccccc2Cl)c2ccccc2n1CC(N)=O | 5 | 65* | -3 | -16 | -5 | 5 | 42* | 63*
CCOC(=O)c1c(C)oc2c1cc(O)c1ccccc12 | -11 | -199 | 9 | -11 | -8 | 3 | . | .
COc1ccc(OCc2cc(-c3ccc(Cl)cc3)no2)cc1 | -12 | -18 | 6 | -83 | 5 | 22 | . | .
Cn1cc(CCC(=O)N2CCCC(N3CCN(c4ccccc4F)CC3)C2)cn1 (centres undefined) | 5 | 6 | 47 | 4 | 10 | 7 | . | .
CCC(C(=O)Nc1ccccc1N1CCCC1)c1ccccc1 (centres undefined) | -8 | 4 | 4 | 9 | 7 | 17 | . | .
Cc1cc(C)cc(N=Cc2[nH]c3ccc(Br)c(Cl)c3c2O)c1 | -14 | . | -14 | -4 | 26 | . | . | .
C=CCNCc1cccn1-c1sc2c(c1C#N)CCCC2 | -6 | 7 | -21 | 5 | 13 | 10 | . | .
O=C(Nc1ccccc1C(F)(F)F)NC1CCCCCCC1 | 3 | 24 | -15 | -17 | 1 | 9 | . | .
O=C1c2cccc3cc([N+](=O)[O-])cc(c23)C(=O)N1CCN1CCCC1 | . | 90* | ? | 56* | . | 3 | 96* | 53*
O=C(Nc1ncc([N+](=O)[O-])s1)c1ccc2c(c1)OCO2 | 60 | 75* | -16 | 27 | 50 | 39 | 69* | 64*
COc1cccc(CNC(=O)CSc2ccc(-c3ccccn3)nn2)c1 | -12 | -21 | -15 | -14 | -5 | -12 | . | .
COc1ccc2c(c1)OC[C@H]1[C@H]2N2C(=O)c3ccccc3NC(=O)[C@@]2(C)[C@H]1c1ccccc1 | 4 | 50* | . | . | . | -12 | 36 | 54*
CCOC(=O)C1=C(CN2CCSCC2)NC(=O)NC1c1ccc2c(c1)OCO2 (centres undefined) | -5 | 2 | -6 | -5 | 3 | 0 | . | .
O=C(NCc1ccc(-c2nc3ccccc3s2)cc1)c1ccc(Br)o1 | 2 | -52 | -3 | 0 | -10 | 20 | . | .
COC(=O)CC1C(=O)NCCN1C(=O)c1ccc(S(=O)(=O)N2CCOCC2)cc1 (centres undefined) | -7 | -21 | -22 | 3 | 3 | 8 | . | .
C[C@@H]1CN([C@H](C)CO)C(=O)c2cc(NC(=O)Nc3ccc(C(F)(F)F)cc3)ccc2O[C@H]1CN(C)S(=O)(=O)c1cccs1 | ? | 81* | . | . | . | 1 | 51* | 44*
Cc1cc(C)cc(OCC(=O)NNC(=O)c2ccccn2)c1 | 0 | 50* | . | . | 23 | 14 | 32 | .
O=C(CSc1ccc(-c2ccccn2)nn1)Nc1ccc(F)c(F)c1 | 2 | 67* | -5 | 29 | 4 | 40 | 43* | 55*
COc1ccc(C2CC(=O)N(C)c3ccccc3S2)cc1OC (centres undefined) | -4 | 53* | 23 | 3 | -1 | 15 | 34 | .
SMILES | Beta apoptosis | Mdm2-MdmX inh | Calb FLC | T cruzi repl | CSC inhib | NLRP3 yeast inh | Mdm2 MdmX conf | FLuc counter
Cc1nc(Cl)c(C(=O)NCCC(C)C)c(C)c1[N+](=O)[O-] | -6 | -14 | -9 | 6 | -5 | 1 | . | .
O=C(Cn1ccc(NC(=O)OCc2ccccc2)nc1=O)NCCCc1ccccc1 | 4 | -18 | . | . | -12 | 15 | . | .
C=CCNc1nc(Cl)nc(NC2CCCCC2)n1 | 5 | 20 | 10 | 6 | -12 | 6 | . | .
Cn1c(=O)c2c(SCC(=O)Nc3cccc(F)c3)nc(-c3ccco3)nc2n(C)c1=O | 5 | 100* | 7 | -19 | -9 | 15 | 20 | .
COc1ccc(CCNC(=O)c2cc3c(=O)n4ccccc4nc3n(CC3CCCO3)c2=N)cc1OC (centres undefined) | 3 | 9 | -1 | 24 | -3 | -8 | . | .
CN(CC(=O)NCCc1ccc(F)cc1)Cc1ccc(Br)cc1 | -3 | 10 | 0 | 22 | . | 14 | . | .
CCCC(=O)NC(c1ccccc1OC)c1ccc2cccnc2c1O (centres undefined) | 95* | 77* | 101* | 81* | 119* | -6 | 82* | 50*
Cc1ccc(N2CC(C(=O)Nc3ccc(S(=O)(=O)Nc4nccs4)cc3)CC2=O)cc1C (centres undefined) | -4 | 10 | -2 | -4 | -6 | 16 | . | .
COc1ccc(OC)c(N/C=C/C(=O)c2ccccc2)c1 | 15 | 58* | -2 | -10 | 3 | 38 | 62* | 155*
COc1cc(OC)c(OC)cc1CCC(C)NCCC(c1ccccc1)c1ccccc1 (centres undefined) | 21 | 64* | 26 | 27 | 16 | 29 | 50* | 60*
COc1cc(C(=O)Nc2cc3c(cc2N2CCCCC2)n(C)c(=O)n3C)cc(OC)c1OC | 0 | 78* | 15 | 8 | -4 | 19 | 44* | 72*
COc1cc(/C=C/c2ccc3cccc(O)c3n2)ccc1O | 20 | 100* | -7 | 22 | 75* | 27 | -41 | .
COc1ccc(C(CC(=O)c2ccc(O)cc2)S(=O)(=O)c2ccc(C)cc2)cc1 (centres undefined) | -8 | -7 | 22 | -12 | 21 | 39 | . | .
CCN(CC)c1ccc2cc(-c3nc4ccccc4[nH]3)c(=O)oc2c1 | ? | 67* | 33 | 4 | 57 | -9 | 47* | 45*
CC(C1CC1)N(Cc1ccccc1)C(=S)Nc1cccc(C(F)(F)F)c1 (centres undefined) | -14 | 17 | -7 | -50 | 32 | -13 | . | .

Source: PubChem BioAssay (several laboratories)
